Results from ChEMBL document CHEMBL4706772, “Structure-Based Design of A-1293102, a Potent and Selective BCL-X Inhibitor” (ACS Med Chem Lett, 2021).

What was measured:
[1] = system: RS4-11; assay: Cytotoxicity against human RS4-11 cells assessed as reduction in cell viability measured after 48 hrs by celltiter-glo assay; type: functional, cell-based; details: RS4-11, 48 h
[2] = target: T1, Bcl-2-like protein 1 (Homo sapiens, UniProt Q07817); assay: Binding affinity to N-terminal GST-tagged BCL-XL (unknown origin) assessed as association rate constant by SPR analysis
[3] = target: T1, Bcl-2-like protein 1; assay: Binding affinity to N-terminal GST-tagged BCL-XL (unknown origin) assessed as residence half-life by SPR analysis
[4] = target: T1, Bcl-2-like protein 1; assay: Binding affinity to N-terminal GST-tagged BCL-XL (unknown origin) assessed as equilibrium dissociation constant by SPR analysis
[5] = target: T1, Bcl-2-like protein 1; assay: Inhibition of F-Bak binding to GST-tagged BCL-XL (unknown origin) measured after 1 hr by TR-FRET assay
[6] = target: T1, Bcl-2-like protein 1; assay: Binding affinity to N-terminal GST-tagged BCL-XL (unknown origin) assessed as dissociation rate constant by SPR analysis
[7] = system: MOLT-4; assay: Cytotoxicity against human MOLT-4 cells assessed as reduction in cell viability measured after 48 hrs by celltiter-glo assay; type: functional, cell-based; details: MOLT-4, 48 h
[8] = target: Induced myeloid leukemia cell differentiation protein Mcl-1 (Homo sapiens, UniProt Q07820); assay: Inhibition of F-Bak binding to GST-tagged MCL1 (unknown origin) measured after 1 hr by TR-FRET assay
[9] = species: Homo sapiens; assay: Selectivity ratio of Ki for inhibition of F-Bak binding to GST-tagged BCL2 (unknown origin) to Ki for inhibition of F-Bak binding to GST-tagged BCL-XL (unknown origin)
[10] = system: MOLT-4; assay: Induction of apoptosis in human MOLT-4 cells assessed as activation of caspase-3/7 measured after 24 hrs by caspase-3/7 fluorescence assay; type: functional, cell-based
In short: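 MOLT-4 cells incubated 24 h with a rising concentration series of inhibitor. Read-out was caspase-3 and caspase-7 activation, reported as percentage of caspase-3/-7-positive cells.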

[11] = target: Apoptosis regulator Bcl-2 (Homo sapiens, UniProt P10415); assay: Inhibition of F-Bak binding to GST-tagged BCL2 (unknown origin) measured after 1 hr by TR-FRET assay
[12] = system: MOLT-4; assay: Induction of apoptosis in human MOLT-4 cells assessed as externalization of phosphatidylserine measured after 24 hrs by annexin-V staining based flow cytometry; type: functional, cell-based
In short: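 Phosphatidylserine exposure in MOLT-4 cells was scored by annexin V binding after 24 h exposure to increasing inhibitor concentrations. Results are expressed as percent annexin V-positive cells.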

[13] = system: MOLT-4; assay: Induction of mitochondrial membrane depolarization in human MOLT-4 cells measured after 24 hrs; type: functional, cell-based

T1 sequence (Q07817 whole entry): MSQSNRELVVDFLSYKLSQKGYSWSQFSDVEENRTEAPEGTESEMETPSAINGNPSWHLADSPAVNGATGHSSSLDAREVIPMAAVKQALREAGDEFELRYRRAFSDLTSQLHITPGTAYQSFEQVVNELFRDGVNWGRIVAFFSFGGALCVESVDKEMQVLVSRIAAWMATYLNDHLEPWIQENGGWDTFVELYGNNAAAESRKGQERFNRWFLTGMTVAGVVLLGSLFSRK
Induced myeloid leukemia cell differentiation protein Mcl-1, sequence (Q07820 whole entry): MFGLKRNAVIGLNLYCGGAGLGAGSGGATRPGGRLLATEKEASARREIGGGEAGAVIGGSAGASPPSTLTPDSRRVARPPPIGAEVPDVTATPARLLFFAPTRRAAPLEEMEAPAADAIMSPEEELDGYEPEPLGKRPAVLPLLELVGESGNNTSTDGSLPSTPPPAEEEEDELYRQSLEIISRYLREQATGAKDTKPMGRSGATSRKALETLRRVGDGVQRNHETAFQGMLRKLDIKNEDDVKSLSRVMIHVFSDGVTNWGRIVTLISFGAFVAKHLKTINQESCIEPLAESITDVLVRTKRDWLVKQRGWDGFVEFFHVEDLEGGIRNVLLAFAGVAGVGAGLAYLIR
Apoptosis regulator Bcl-2, sequence (P10415 whole entry): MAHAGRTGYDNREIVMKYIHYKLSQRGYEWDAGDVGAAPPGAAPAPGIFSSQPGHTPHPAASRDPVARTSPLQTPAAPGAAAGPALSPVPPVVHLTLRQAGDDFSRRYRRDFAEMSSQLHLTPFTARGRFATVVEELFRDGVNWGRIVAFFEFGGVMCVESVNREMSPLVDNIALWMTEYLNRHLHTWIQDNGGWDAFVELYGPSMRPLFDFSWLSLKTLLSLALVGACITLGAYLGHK

| K [2] | T1/2 [3] [min] | Kd [4] [nM] | Ki [5] [nM] | K [6] [s⁻¹] | Ki [8] [nM] | Ratio Ki [9] | Ki [11] [nM] | Compound | EC50 [1] [nM] | EC50 [7] [nM] | Activity [10] | Activity [12] | Activity [13] |
| --- | --- | --- | --- | --- | --- | --- | --- | --- | --- | --- | --- | --- | --- |
| 2.18 10^7/M/s | 1 | 0.5 | 0.14 | 0.0109 | > 1560 | > 220 |  | CN(C)CC[C@H](CSc1ccccc1)Nc1ccc(S(=O)(=O)NC(=O)c2csc(N3CCc4cccc(C(=O)Nc5nc6ccccc6s5)c4C3)n2)cc1[N+](=O)[O-] | > 5000 | > 5000 |  |  |  |
| 5.88 10^5/M/s | 49 | 0.4 | 0.43 | 0.000234 | > 3900 | > 220 | 193 | O=C(NS(=O)(=O)c1ccc(N[C@H](CCN2CCOCC2)CSc2ccccc2)c(S(=O)(=O)C(F)(F)F)c1)c1csc(N2CCc3cccc(C(=O)Nc4nc5ccccc5s4)c3C2)n1 | > 5000 | 80 | Dose-dependent effect | Dose-dependent effect | Dose-dependent effect |
